Experimental data: ChEMBL document CHEMBL1148625, “3-(1,1-dioxo-2H-(1,2,4)-benzothiadiazin-3-yl)-4-hydroxy-2(1H)-quinolinones, potent inhibitors of hepatitis C virus RNA-dependent RNA polymerase” (J Med Chem, 2006); call rule not given here
pEC50, pIC50: −log10 of the molar value.

Key:
[1] = target: RNA-directed RNA polymerase (Hepacivirus hominis, UniProt O39930); test: Inhibitory activity against HCV 1a NS5B RNA polymerase
[2] = Cmax in Sprague-Dawley rat at 1.3 mg/kg, iv or 3.4 mg/kg, po; assay type: ADME, organism-based; conditions: in vivo
Procedure, shortened: (§1)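 Single intravenous or oral doses given to Sprague-Dawley rats. Values are reported as means: Cmax (ng/mL), half-life (min), plasma clearance (mL/min/kg), steady-state volume of distribution (L/kg) and oral bioavailability F (%).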

[3] = Cmax in Beagle dog at 0.8 mg/kg, iv or 4.0 mg/kg, po; assay type: ADME, organism-based, Canis lupus familiaris; conditions: in vivo
Procedure, shortened: (§2)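 Single-dose study, with separate intravenous and oral administrations at the listed mg/kg. Plasma concentrations were followed over time, and mean values were derived for Cmax, T1/2, clearance (mL/min/kg), Vdss (L/kg) and oral bioavailability (%).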

[4] = target: RNA-directed RNA polymerase (Hepacivirus hominis) (UniProt O39930); test: Inhibitory activity against HCV 3a NS5B RNA at 10 uM
[5] = Oral bioavailability in Sprague-Dawley rat at 1.3 mg/kg, iv or 3.4 mg/kg, po; assay type: ADME, organism-based; conditions: in vivo; procedure, shortened: as §1
[6] = Clearance in cynomolgus monkey at 0.8 mg/kg, iv or 4.0 mg/kg, po; assay type: ADME, organism-based, Macaca fascicularis; conditions: in vivo; procedure, shortened: as §2
[7] = Volume of distribution in Beagle dog at 0.8 mg/kg, iv or 4.0 mg/kg, po; assay type: ADME, organism-based, Canis lupus familiaris; conditions: in vivo, read-out: Vdss; procedure, shortened: as §2
[8] = target: Cytochrome P450 3A4 (Homo sapiens, UniProt P08684); test: Effect on CYP3A4 induction; assay type: ADME
[9] = system: Hepatitis C virus; test: Protein binding in Huh7 cells using HCV 1b replicon by a replicon cell assay in presence of HSA; assay type: functional, organism-based, Hepacivirus hominis; conditions: genotype 1b, Huh-7
[10] = Clearance in Sprague-Dawley rat at 1.3 mg/kg, iv or 3.4 mg/kg, po; assay type: ADME, organism-based; conditions: in vivo; procedure, shortened: as §1
[11] = target: DNA polymerase beta (Homo sapiens, UniProt P06746); test: Inhibitory activity against human DNA-polymerase-beta
[12] = Volume of distribution in cynomolgus monkey at 0.8 mg/kg, iv or 4.0 mg/kg, po; assay type: ADME, organism-based, Macaca fascicularis; conditions: in vivo, read-out: Vdss; procedure, shortened: as §2
[13] = system: Hepatitis C virus; test: Protein binding in Huh7 cells using HCV 1b replicon by a replicon cell assay in presence of HSA and alpha-acid glycoprotein; assay type: functional, organism-based, Hepacivirus hominis; conditions: genotype 1b, Huh-7
[14] = Cmax in cynomolgus monkey at 0.8 mg/kg, iv or 4.0 mg/kg, po; assay type: ADME, organism-based, Macaca fascicularis; conditions: in vivo; procedure, shortened: as §2
[15] = target: T1, Nuclear receptor subfamily 1 group I member 2 (Homo sapiens, UniProt O75469); test: Effect on PXR activity
T1 sequence (O75469 whole entry): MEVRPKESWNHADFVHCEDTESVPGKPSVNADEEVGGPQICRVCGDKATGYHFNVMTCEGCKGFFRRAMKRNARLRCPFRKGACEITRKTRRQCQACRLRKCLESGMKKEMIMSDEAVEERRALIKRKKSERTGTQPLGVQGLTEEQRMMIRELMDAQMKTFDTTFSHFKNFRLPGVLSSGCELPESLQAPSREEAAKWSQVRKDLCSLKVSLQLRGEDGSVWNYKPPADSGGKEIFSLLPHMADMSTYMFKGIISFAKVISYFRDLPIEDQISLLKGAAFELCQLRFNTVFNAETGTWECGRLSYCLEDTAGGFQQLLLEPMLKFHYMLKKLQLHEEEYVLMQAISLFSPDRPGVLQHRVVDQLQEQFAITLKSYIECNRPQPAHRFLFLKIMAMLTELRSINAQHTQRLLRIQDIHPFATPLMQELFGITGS

[16] = target: Genome polyprotein (GB virus-B, UniProt Q69422); test: Inhibitory activity against virus GBV-B polymerase
[17] = Oral bioavailability in Beagle dog at 0.8 mg/kg, iv or 4.0 mg/kg, po; assay type: ADME, organism-based, Canis lupus familiaris; conditions: in vivo; procedure, shortened: as §2

Chain of Cytochrome P450 3A4 (P08684 whole entry): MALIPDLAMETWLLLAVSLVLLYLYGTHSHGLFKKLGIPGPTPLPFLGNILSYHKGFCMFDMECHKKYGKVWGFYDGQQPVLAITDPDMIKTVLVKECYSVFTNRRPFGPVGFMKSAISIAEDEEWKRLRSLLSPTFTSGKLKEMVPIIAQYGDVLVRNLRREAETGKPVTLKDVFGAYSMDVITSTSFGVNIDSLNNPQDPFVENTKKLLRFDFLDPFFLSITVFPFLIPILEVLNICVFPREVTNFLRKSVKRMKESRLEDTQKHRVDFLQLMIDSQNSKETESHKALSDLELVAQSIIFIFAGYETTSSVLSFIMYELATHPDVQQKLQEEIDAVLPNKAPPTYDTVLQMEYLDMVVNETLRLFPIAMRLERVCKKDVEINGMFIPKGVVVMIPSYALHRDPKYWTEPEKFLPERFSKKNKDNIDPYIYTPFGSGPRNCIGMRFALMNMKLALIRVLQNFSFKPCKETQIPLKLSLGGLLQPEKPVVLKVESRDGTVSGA
Chain of RNA-directed RNA polymerase (O39930 whole entry): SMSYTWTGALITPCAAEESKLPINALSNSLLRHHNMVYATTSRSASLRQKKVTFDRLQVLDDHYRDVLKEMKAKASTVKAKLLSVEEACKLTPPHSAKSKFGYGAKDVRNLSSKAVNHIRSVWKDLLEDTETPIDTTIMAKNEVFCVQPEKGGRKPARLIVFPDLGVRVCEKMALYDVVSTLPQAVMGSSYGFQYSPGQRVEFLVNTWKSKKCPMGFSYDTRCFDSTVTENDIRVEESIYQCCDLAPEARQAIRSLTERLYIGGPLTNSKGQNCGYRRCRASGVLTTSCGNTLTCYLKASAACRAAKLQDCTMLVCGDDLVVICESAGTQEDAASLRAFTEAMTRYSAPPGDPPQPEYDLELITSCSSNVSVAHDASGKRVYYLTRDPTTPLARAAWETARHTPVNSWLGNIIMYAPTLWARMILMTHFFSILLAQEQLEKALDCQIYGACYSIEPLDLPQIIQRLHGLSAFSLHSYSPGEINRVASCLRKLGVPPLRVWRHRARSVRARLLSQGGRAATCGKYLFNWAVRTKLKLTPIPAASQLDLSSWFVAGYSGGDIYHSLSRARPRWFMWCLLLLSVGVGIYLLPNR
Chain of RNA-directed RNA polymerase (Hepacivirus hominis) (O39930 1-591): as the sequence (O39930 whole entry) above
Chain of Genome polyprotein (Q69422 2275-2864 limits assumed): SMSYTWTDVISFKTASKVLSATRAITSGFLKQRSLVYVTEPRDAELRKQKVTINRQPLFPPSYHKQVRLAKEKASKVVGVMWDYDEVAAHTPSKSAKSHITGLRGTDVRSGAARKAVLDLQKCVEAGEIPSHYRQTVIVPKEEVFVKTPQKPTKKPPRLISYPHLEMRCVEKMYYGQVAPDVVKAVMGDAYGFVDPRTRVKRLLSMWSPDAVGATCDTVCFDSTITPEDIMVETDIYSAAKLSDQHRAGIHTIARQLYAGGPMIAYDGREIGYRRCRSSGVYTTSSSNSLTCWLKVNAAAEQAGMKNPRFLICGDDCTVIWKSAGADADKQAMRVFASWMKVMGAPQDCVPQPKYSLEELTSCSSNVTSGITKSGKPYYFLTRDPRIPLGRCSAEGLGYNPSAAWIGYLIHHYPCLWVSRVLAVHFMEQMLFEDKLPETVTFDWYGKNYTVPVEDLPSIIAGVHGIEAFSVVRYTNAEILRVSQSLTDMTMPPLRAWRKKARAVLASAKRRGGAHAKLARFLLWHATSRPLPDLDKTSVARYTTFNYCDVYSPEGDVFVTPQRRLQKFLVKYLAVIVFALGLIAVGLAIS

- pIC50 [1]: 7.31
- Cmax [2]: 4140 ng/mL
- Cmax [3]: 4460 ng/mL
- inhibition [4]: 60%
- bioavailability [5]: 44%
- clearance [6]: 0.76 mL/min/kg
- Vd [7]: 0.15 L/kg
- Activity [8]: Active
- pEC50 [9]: 4.89
- clearance [10]: 1.4 mL/min/kg
- pIC50 [11]: < 4.30
- Vd [12]: 0.11 L/kg
- pEC50 [13]: < 4.70
- Cmax [14]: 5440 ng/mL
- pEC50 [15]: 5.28
- pIC50 [16]: < 4.30
- bioavailability [17]: > 35%
Structure (SMILES): O=c1c(C2=Nc3ccccc3S(=O)(=O)N2)c(O)c2cc(F)ccc2n1CCC1CC1
